Measured values: ChEMBL document CHEMBL1159037, “Synthesis and biological evaluation of novel allophenylnorstatine-based HIV-1 protease inhibitors incorporating high affinity P2-ligands” (Bioorg Med Chem Lett, 2010)

Assays:
Protease = Protease (Human immunodeficiency virus 1, UniProt Q9YQ12); assay: Inhibition of HIV1 protease
[1] = test system: Human immunodeficiency virus 1; assay: Antiviral activity against HIV1 LAI in human MT2 cells after 7 days by MTT assay; assay type: functional, organism-based; conditions: Human immunodeficiency virus 1, LAI, MT2, 168 h
How it was run: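 Human T-lymphoid MT-2 cells were exposed to 100 TCID50 of HIV-1LAI and cultured in the presence of each protease inhibitor. IC50 was determined by MTT assay. Values are means of at least three experiments.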

[2] = test system: Human immunodeficiency virus 1; assay: Antiviral activity against multi drug-resistant HIV1 isolate of subtype C in PHA-stimulated human PBMC assessed as inhibition of p24 antigen production; assay type: functional, organism-based; conditions: Human immunodeficiency virus 1, isolate C
[3] = test system: Human immunodeficiency virus 1; assay: Antiviral activity against multi drug-resistant HIV1 isolate of subtype JSL in PHA-stimulated human PBMC assessed as inhibition of p24 antigen production; assay type: functional, organism-based; conditions: Human immunodeficiency virus 1, isolate JSL
[4] = test system: Human immunodeficiency virus 1; assay: Ratio of IC50 for multi drug-resistant HIV1 isolate of subtype C to IC50 for wild type HIV1 isolate ERS104pre; assay type: functional
How it was run: (§1)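 Each assay run in duplicate; values are means (±1 SD) from two or three independent experiments. Fold change is the IC50 against each drug-resistant isolate divided by the IC50 against wild-type HIV-1 ERS104pre.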

[5] = test system: Human immunodeficiency virus 1; assay: Ratio of IC50 for multi drug-resistant HIV1 isolate of subtype G to IC50 for wild type HIV1 isolate ERS104pre; assay type: functional; how it was run: as §1
[6] = test system: Human immunodeficiency virus 1; assay: Ratio of IC50 for multi drug-resistant HIV1 isolate of subtype MM to IC50 for wild type HIV1 isolate ERS104pre; assay type: functional; how it was run: as §1
[7] = test system: Human immunodeficiency virus 1; assay: Antiviral activity against multi drug-resistant HIV1 isolate of subtype TM in PHA-stimulated human PBMC assessed as inhibition of p24 antigen production; assay type: functional, organism-based; conditions: Human immunodeficiency virus 1, isolate TM
[8] = test system: Human immunodeficiency virus 1; assay: Ratio of IC50 for multi drug-resistant HIV1 isolate of subtype TM to IC50 for wild type HIV1 isolate ERS104pre; assay type: functional; how it was run: as §1
[9] = test system: Human immunodeficiency virus 1; assay: Antiviral activity against multi drug-resistant HIV1 isolate of subtype G in PHA-stimulated human PBMC assessed as inhibition of p24 antigen production; assay type: functional, organism-based; conditions: Human immunodeficiency virus 1, isolate G
[10] = test system: Human immunodeficiency virus 1; assay: Antiviral activity against multi drug-resistant HIV1 isolate of subtype MM in PHA-stimulated human PBMC assessed as inhibition of p24 antigen production; assay type: functional, organism-based; conditions: Human immunodeficiency virus 1, isolate MM
[11] = test system: Human immunodeficiency virus 1; assay: Ratio of IC50 for multi drug-resistant HIV1 isolate of subtype JSL to IC50 for wild type HIV1 isolate ERS104pre; assay type: functional; how it was run: as §1
[12] = test system: Human immunodeficiency virus 1; assay: Antiviral activity against wild type HIV1 isolate ERS104pre in PHA-stimulated human PBMC assessed as inhibition of p24 antigen production; assay type: functional, organism-based; conditions: Human immunodeficiency virus 1, isolate ERS104pre

Sequence of Protease (Q9YQ12 whole entry): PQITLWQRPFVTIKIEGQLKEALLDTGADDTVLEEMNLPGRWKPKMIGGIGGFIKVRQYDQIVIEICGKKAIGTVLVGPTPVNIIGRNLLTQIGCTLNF

Cc1cc(CO)ccc1CNC(=O)[C@H]1N(C(=O)[C@@H](O)[C@H](Cc2ccccc2)NC(=O)O[C@H]2CO[C@H]3OCC[C@H]32)CSC1(C)C
Ki (Protease): 0.31 nM | IC50 [1]: 230 nM

Cc1ccccc1CNC(=O)[C@H]1N(C[C@@H](O)[C@H](Cc2ccccc2)NC(=O)O[C@H]2CCOC2)CSC1(C)C
Ki (Protease): 86.2 nM

Cc1ccccc1CNC(=O)[C@H]1N(C(=O)[C@@H](O)[C@H](Cc2ccccc2)NC(=O)O[C@H]2CCOC2)CSC1(C)C
Ki (Protease): 0.21 nM | IC50 [1]: 20 nM

Cc1ccccc1CNC(=O)[C@H]1N(C(=O)[C@@H](O)[C@H](Cc2ccccc2)NC(=O)O[C@@H]2CCOCOC2)CSC1(C)C
Ki (Protease): 0.78 nM

Cc1ccccc1CNC(=O)[C@H]1N(C(=O)[C@@H](O)[C@H](Cc2ccccc2)NC(=O)O[C@@H]2C[C@@H]3CCO[C@@H]3C2)CSC1(C)C
Ki (Protease): 0.29 nM | IC50 [1]: 13 nM

COC(=O)N[C@H](C(=O)N[C@@H](Cc1ccccc1)[C@@H](O)CN(Cc1ccc(-c2ccccn2)cc1)NC(=O)[C@@H](NC(=O)OC)C(C)(C)C)C(C)(C)C [ATAZANAVIR]
IC50 [2]: 45 nM | IC50 [3]: 635 nM | Ratio IC50 [4]: 15 | Ratio IC50 [5]: 10 | Ratio IC50 [6]: 13 | IC50 [7]: 47 nM | Ratio IC50 [8]: 16 | IC50 [9]: 29 nM | IC50 [10]: 40 nM | Ratio IC50 [11]: 212 | IC50 [12]: 3 nM

Cc1ccccc1CNC(=O)[C@H]1N(C(=O)[C@@H](O)[C@H](Cc2ccccc2)NC(=O)O[C@H]2CO[C@H]3OCC[C@H]32)CSC1(C)C
IC50 [2]: 61 nM | IC50 [3]: 235 nM | Ratio IC50 [4]: 2 | Ratio IC50 [5]: 1 | Ki (Protease): 0.0052 nM | Ratio IC50 [6]: 1 | IC50 [7]: 64 nM | Ratio IC50 [8]: 2 | IC50 [9]: 29 nM | IC50 [10]: 42 nM | Ratio IC50 [11]: 8 | IC50 [1]: 9 nM | IC50 [12]: 31 nM

Cc1ccccc1CNC(=O)[C@H]1N(C[C@@H](O)[C@H](Cc2ccccc2)NC(=O)O[C@H]2CO[C@H]3OCC[C@H]32)CSC1(C)C
Ki (Protease): 2.6 nM

Cc1ccccc1CNC(=O)[C@H]1N(C(=O)[C@@H](O)[C@H](Cc2ccccc2)NC(=O)O[C@@H]2C[C@@H]3OCO[C@@H]3C2)CSC1(C)C
Ki (Protease): 0.65 nM

CC(C)CN(C[C@@H](O)[C@H](Cc1ccccc1)NC(=O)O[C@H]1CCOC1)S(=O)(=O)c1ccc(N)cc1
IC50 [2]: 346 nM | Ratio IC50 [4]: 8 | Ratio IC50 [5]: 9 | Ratio IC50 [6]: 7 | IC50 [7]: 406 nM | Ratio IC50 [8]: 9 | IC50 [9]: 392 nM | IC50 [10]: 313 nM | Ratio IC50 [11]: 12 | IC50 [12]: 45 nM

Cc1cc(N)ccc1CNC(=O)[C@H]1N(C(=O)[C@@H](O)[C@H](Cc2ccccc2)NC(=O)O[C@H]2CO[C@H]3OCC[C@H]32)CSC1(C)C
Ki (Protease): 1.01 nM | IC50 [1]: 530 nM

COc1ccc(CNC(=O)[C@H]2N(C(=O)[C@@H](O)[C@H](Cc3ccccc3)NC(=O)O[C@H]3CO[C@H]4OCC[C@H]43)CSC2(C)C)c(C)c1
Ki (Protease): 2.03 nM | IC50 [1]: 51 nM
